The text below walks through data of ChEMBL document CHEMBL1135657, “Novel dual inhibitors of AChE and MAO derived from hydroxy aminoindan and phenethylamine as potential treatment for Alzheimer's disease” (J Med Chem, 2002).

Assay [1] concerns the target T1, Amine oxidase [flavin-containing] B (Rattus norvegicus, UniProt P19643).
T1 sequence (P19643 whole entry): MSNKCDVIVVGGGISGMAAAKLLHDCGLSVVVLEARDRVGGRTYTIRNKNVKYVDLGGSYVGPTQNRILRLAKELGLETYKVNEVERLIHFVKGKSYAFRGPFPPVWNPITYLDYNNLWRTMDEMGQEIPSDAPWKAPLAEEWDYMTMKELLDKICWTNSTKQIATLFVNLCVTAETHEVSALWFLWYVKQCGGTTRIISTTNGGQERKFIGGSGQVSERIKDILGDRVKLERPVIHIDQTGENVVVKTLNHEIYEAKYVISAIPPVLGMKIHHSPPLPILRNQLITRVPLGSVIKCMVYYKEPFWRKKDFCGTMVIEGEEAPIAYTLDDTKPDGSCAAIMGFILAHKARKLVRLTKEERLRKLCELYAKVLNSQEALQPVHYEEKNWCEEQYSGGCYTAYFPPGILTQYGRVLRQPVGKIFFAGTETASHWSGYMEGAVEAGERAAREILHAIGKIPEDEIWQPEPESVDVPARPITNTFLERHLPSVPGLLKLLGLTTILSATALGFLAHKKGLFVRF
Briefly: biochemical. Type of assay: tissue-based, Brain.

The target in assay [2] is T2, Amine oxidase [flavin-containing] A (Rattus norvegicus, UniProt P21396).
T2 sequence (P21396 whole entry): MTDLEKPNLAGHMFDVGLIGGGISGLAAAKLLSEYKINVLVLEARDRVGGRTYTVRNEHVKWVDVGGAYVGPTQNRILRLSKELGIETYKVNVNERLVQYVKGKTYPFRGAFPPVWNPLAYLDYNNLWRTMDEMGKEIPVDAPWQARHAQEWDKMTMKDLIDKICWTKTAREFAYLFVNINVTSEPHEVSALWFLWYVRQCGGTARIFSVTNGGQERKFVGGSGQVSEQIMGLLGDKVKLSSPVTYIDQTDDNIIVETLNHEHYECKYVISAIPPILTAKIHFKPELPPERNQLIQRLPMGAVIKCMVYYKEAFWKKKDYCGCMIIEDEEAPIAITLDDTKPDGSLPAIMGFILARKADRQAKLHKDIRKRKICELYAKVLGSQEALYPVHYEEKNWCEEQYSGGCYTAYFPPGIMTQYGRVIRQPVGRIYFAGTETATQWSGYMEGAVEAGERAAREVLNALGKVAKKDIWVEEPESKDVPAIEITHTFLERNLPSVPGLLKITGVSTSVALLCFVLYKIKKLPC
As to the kind of experiment: In vitro inhibitory concentration against Monoamine oxidase A of rat brain homogenates; value ranges from 0.5-3.7. Type of assay: tissue-based.

Assay [3] concerns the target T2, Amine oxidase [flavin-containing] A. As to the kind of experiment: In vitro inhibitory concentration against Monoamine oxidase A of rat brain homogenates; value ranges from 0.09-0.16. Type of assay: tissue-based.
Assay [4] concerns the target T1, Amine oxidase [flavin-containing] B. Briefly: In vitro inhibitory concentration against Monoamine oxidase B of rat brain homogenates; value ranges from 0.3-1.2. Type of assay: tissue-based.
Assay [5] addresses T3, Acetylcholinesterase (Homo sapiens, UniProt P22303). Briefly: In vitro inhibitory concentration against purified Acetylcholinesterase of human erythrocytes; value ranges from 1.32-2.23.
The target of assay [6] is T4, Butyrylcholinesterase (Equus caballus, UniProt Q9N1N9). Briefly: In vitro inhibitory concentration against Butyrylcholinesterase of horse serum; value ranges from 0.73-0.77. In short, it runs like this: (§1)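 Ellman assay followed, with 200 µM butyrylthiocholine as substrate. Runs were in triplicate with four-point dose-response curves. IC50 and fiducial limits came from log concentration versus % inhibition.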

The target of assay [7] is T2, Amine oxidase [flavin-containing] A. Briefly: In vitro inhibitory concentration against Monoamine oxidase A of rat brain homogenates; value ranges from 13-17. Type of assay: tissue-based.
In assay [8] the target is T3, Acetylcholinesterase. As to the kind of experiment: In vitro inhibitory concentration against purified Acetylcholinesterase of human erythrocytes; value ranges from 5.4-38.2.
Assay [9] concerns the target T4, Butyrylcholinesterase. As to the kind of experiment: In vitro inhibitory concentration against Butyrylcholinesterase of horse serum; value ranges from 1.89-4.67. In short, it runs like this:
as §1

For assay [10], the target named is T1, Amine oxidase [flavin-containing] B. Briefly: In vitro inhibitory concentration against Monoamine oxidase B of rat brain homogenates; value ranges from 0.2-0.8. Type of assay: tissue-based.
The target of assay [11] is T2, Amine oxidase [flavin-containing] A. As to the kind of experiment: In vitro inhibitory concentration against Monoamine oxidase A of rat brain homogenates; value ranges from 60-150. Type of assay: tissue-based.
Assay [12] addresses T1, Amine oxidase [flavin-containing] B. Briefly: In vitro inhibitory concentration against Monoamine oxidase B of rat brain homogenates. Type of assay: tissue-based.
In assay [13] the target is T3, Acetylcholinesterase. As to the kind of experiment: In vitro inhibitory concentration against purified Acetylcholinesterase of human erythrocytes; value ranges from 0.18-0.44.
Assay [14] addresses T1, Amine oxidase [flavin-containing] B. As to the kind of experiment: In vitro inhibitory concentration against Monoamine oxidase B of rat brain homogenates; value ranges from 0.18-0.30. Type of assay: tissue-based. In a few lines:
(§2)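 Rat brain homogenate (in 0.3 M sucrose) as enzyme source; compounds diluted 10⁻²M to 10⁻⁹M in 0.05 M phosphate buffer with 0.15 μM clorgyline; preincubated 60 min at 37 °C, then 10 μM ¹⁴C-phenylethylamine added for 20 min more; stopped with citric acid; metabolites extracted into toluene/ethyl acetate, scintillation counted; activity as % of control, tranylcypromine blank.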

The target in assay [15] is T3, Acetylcholinesterase. Briefly: In vitro inhibitory concentration against purified Acetylcholinesterase of human erythrocytes; value ranges from 2.2-6.9.
Assay [16] has as its target T2, Amine oxidase [flavin-containing] A. As to the kind of experiment: In vitro inhibitory concentration against Monoamine oxidase A of rat brain homogenates; value ranges from 14-24. Type of assay: tissue-based.
Assay [17] has the same target. Briefly: In vitro inhibitory concentration against Monoamine oxidase A of rat brain homogenates; value ranges from 0.014-0.016. Type of assay: tissue-based.
Assay [18] has as its target T1, Amine oxidase [flavin-containing] B. Briefly: In vitro inhibitory concentration against Monoamine oxidase B of rat brain homogenates; value ranges from […]. Type of assay: tissue-based. In short, it runs like this: as §2
Assay [19] concerns the target T2, Amine oxidase [flavin-containing] A. As to the kind of experiment: In vitro inhibitory concentration against Monoamine oxidase A of rat brain homogenates; value ranges from 110-520. Type of assay: tissue-based.
In assay [20] the target is T3, Acetylcholinesterase. As to the kind of experiment: In vitro inhibitory concentration against purified Acetylcholinesterase of human erythrocytes; value ranges from 0.12-0.32.
The target in assay [21] is T4, Butyrylcholinesterase. Briefly: In vitro inhibitory concentration against Butyrylcholinesterase of horse serum; value ranges from 6.8-31.2. In short, it runs like this:
as §1

Assay [22] concerns the target T3, Acetylcholinesterase. Briefly: In vitro inhibitory concentration against purified Acetylcholinesterase of human erythrocytes; value ranges from 5.24-30.8.
Assay [23] concerns the target T4, Butyrylcholinesterase. As to the kind of experiment: In vitro inhibitory concentration against Butyrylcholinesterase of horse serum; value ranges from 1.6-3.6.
Assay [24] has as its target T3, Acetylcholinesterase. As to the kind of experiment: In vitro inhibitory concentration against purified Acetylcholinesterase of human erythrocytes; value ranges from 13.6-128.
Assay [25] has as its target T2, Amine oxidase [flavin-containing] A. As to the kind of experiment: biochemical.
In assay [26] the target is T1, Amine oxidase [flavin-containing] B. As to the kind of experiment: In vitro inhibitory concentration against Monoamine oxidase B of rat brain homogenates; value ranges from 0.23-0.34. Type of assay: tissue-based.
Assay [27] addresses T3, Acetylcholinesterase. Briefly: In vitro inhibitory concentration against purified Acetylcholinesterase of human erythrocytes; value ranges from 2.8-27.5.
Assay [28] deals with T2, Amine oxidase [flavin-containing] A. Briefly: In vitro inhibitory concentration against Monoamine oxidase A of rat brain homogenates; value ranges from 0.8-1.0. Type of assay: tissue-based.
Assay [29] shares this target. As to the kind of experiment: In vitro inhibitory concentration against Monoamine oxidase A of rat brain homogenates; value ranges from 9-52. Type of assay: tissue-based.
Assay [30] addresses T3, Acetylcholinesterase. Briefly: In vitro inhibitory concentration against purified Acetylcholinesterase of human erythrocytes; value ranges from 0.12-0.41.

Molecules are shown by their SMILES.

T3 sequence (P22303 whole entry): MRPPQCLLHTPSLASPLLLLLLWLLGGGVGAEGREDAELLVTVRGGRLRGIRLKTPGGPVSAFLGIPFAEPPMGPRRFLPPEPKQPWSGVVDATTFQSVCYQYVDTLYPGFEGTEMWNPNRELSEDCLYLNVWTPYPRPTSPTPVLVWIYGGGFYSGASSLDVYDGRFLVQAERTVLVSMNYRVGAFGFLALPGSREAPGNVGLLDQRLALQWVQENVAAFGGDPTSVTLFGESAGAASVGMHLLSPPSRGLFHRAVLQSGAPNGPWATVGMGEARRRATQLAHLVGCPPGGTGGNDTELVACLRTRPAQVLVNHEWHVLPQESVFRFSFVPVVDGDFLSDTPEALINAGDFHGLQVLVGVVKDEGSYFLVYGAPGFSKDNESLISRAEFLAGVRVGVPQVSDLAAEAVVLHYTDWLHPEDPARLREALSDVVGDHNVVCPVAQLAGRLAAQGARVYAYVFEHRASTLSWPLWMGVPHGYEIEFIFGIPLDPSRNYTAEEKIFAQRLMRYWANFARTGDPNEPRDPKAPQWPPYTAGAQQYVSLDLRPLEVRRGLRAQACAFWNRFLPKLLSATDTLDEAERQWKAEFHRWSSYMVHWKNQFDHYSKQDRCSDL
T4 sequence (Q9N1N9 whole entry): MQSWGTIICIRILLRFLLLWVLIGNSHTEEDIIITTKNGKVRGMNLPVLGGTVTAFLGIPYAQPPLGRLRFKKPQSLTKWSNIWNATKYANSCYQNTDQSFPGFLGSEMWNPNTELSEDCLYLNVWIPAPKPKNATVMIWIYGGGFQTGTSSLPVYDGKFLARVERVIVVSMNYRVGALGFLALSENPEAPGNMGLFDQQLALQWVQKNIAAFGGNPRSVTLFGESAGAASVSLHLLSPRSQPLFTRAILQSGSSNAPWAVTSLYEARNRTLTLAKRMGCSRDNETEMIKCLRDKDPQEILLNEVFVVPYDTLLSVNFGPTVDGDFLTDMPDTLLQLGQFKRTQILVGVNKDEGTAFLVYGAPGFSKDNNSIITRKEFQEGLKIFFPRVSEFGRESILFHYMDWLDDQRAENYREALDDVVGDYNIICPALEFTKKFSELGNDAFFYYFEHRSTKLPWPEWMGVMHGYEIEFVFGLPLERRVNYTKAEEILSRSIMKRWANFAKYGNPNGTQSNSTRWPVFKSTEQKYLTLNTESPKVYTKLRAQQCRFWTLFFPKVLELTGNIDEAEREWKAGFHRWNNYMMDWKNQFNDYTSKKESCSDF

A word on the IC50: it is the concentration that gives 50% inhibition. Low values mean inhibition by little substance, high ones a need for much substance. As for `C#CCN(C)CCc1cccc(O)c1`, the IC50 in assay [1] amounted to 6.4 µM; in assay [2], 1.3 µM.

Consider `C#CCN(C)C(C)Cc1cccc(OC(=O)N(C)C)c1` (centres undefined), for which the IC50 in [3] was found to be 0.12 µM; in assay [4] it was 0.8 µM; in assay [5], 1.64 µM; in [6] it was 0.75 µM.

As for `C#CCNC(C)Cc1cccc(OC(=O)N(C)CCCC)c1` (centres undefined), the IC50 in assay [7] is 15 µM; in [8], 12.2 µM; in [9] it was 2.75 µM; in assay [10], 0.4 µM.

As to `CN(C)C(=O)Oc1cccc(CCN)c1`, the results for the IC50 in assay [11], in assay [12] and in assay [13] were 95 µM, above 1000 µM and 0.23 µM, respectively.

Take `C#CCNC(C)Cc1cccc(OC(=O)N(C)C2CCCCC2)c1` (centres undefined): the IC50 in assay [14] worked out at 0.23 µM; in [15] it was 3.6 µM; in assay [16] it was 18 µM.

In the case of `C#CCN(C)C1CCc2ccc(O)cc21` (centres undefined), the IC50 is 0.015 µM in [17] and 0.03 µM in assay [18].

`CCCN(C)C(=O)Oc1cccc(CCN)c1`: the figures for the IC50 in assay [12] and in assay [19] were above 1000 µM and 240 µM, respectively.

On to `CN(C)CCc1cccc(OC(=O)N(C)C)c1`, for which the IC50 in [20] was 0.16 µM; in assay [12], above 1000 µM.

As for `C#CCN[C@@H]1CCc2ccc(OC(=O)N(C)CCC)cc21`, the IC50 in assay [21] amounted to 14.9 µM; in [22], 10.8 µM.

On to `C#CCN[C@H]1CCc2ccc(OC(=O)N(C)CC)cc21`, for which the IC50 is 2.2 µM in assay [23], 34.9 µM in assay [24], 550 µM in [25] and above 1000 µM in [12].

Take `C#CCN(C)[C@@H](C)Cc1cccc(OC(=O)N(C)C2CCCCC2)c1`: the IC50 was determined as 0.28 µM in assay [26], 6.3 µM in assay [27] and 1.1 µM in assay [28].

Consider `CNCCc1cccc(OC(=O)N(C)C)c1`, for which the IC50 was 22 µM in assay [29], 0.28 µM in assay [30] and above 1000 µM in assay [12].
